{"source": "ChEMBL document CHEMBL2046299", "about": "“Construction and functionalization of fused pyridine ring leading to novel compounds as potential antitubercular agents” (Bioorg Med Chem Lett, 2012)"}
{"test_system": "Mycobacterium tuberculosis", "assay": "Antitubercular activity against Mycobacterium tuberculosis H37Rv ATCC 27294 assessed as minimum concentration required to inhibit 90% growth after 1 week by fluorescence-based microplate Alamar Blue assay", "format": "functional", "conditions": "H37Rv ATCC 27294, 168 h", "outline": "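M. tuberculosis H37Rv, MABA with fluorescence read-out. MIC taken as the lowest concentration cutting fluorescence by 90% relative to bacteria-only controls. Rifampicin, isoniazid and moxifloxacin served as reference compounds.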", "units": {"MIC90": "µg/mL"}}
{"smiles": "CCOC(=O)c1cc(Cl)[n+]([O-])c2ccc(C)cc12", "MIC90": 4.33}
{"smiles": "CCOC(=O)c1cc(Cl)[n+]([O-])c2ccccc12", "MIC90": 9.2}
{"smiles": "CCOC(=O)c1cc(Cl)[n+]([O-])c2ccc(F)cc12", "MIC90": 10.9}
{"smiles": "O=C(O)c1cc(O)n(O)c(=O)c1", "MIC90": "> 100"}
{"smiles": "Cc1cc(C(=O)O)cc(=O)[nH]1", "MIC90": "> 50"}
{"smiles": "O=C(O)c1cc(=O)[nH]c2c1CCC2", "MIC90": "> 50"}
{"smiles": "O=C(O)c1cc(=O)[nH]c2c1CCCC2", "MIC90": "> 50"}
{"smiles": "O=C(O)c1cc(=O)[nH]c2c1CCCCCC2", "MIC90": "> 50"}
{"smiles": "COC(=O)c1cc(C)[n+]([O-])c(Cl)c1", "MIC90": "> 100"}
{"smiles": "COC(=O)c1cc(Cl)[n+]([O-])c2c1CCC2", "MIC90": "> 100"}
{"smiles": "COC(=O)c1cc(Cl)[n+]([O-])c2c1CCCC2", "MIC90": "> 100"}
{"smiles": "COC(=O)c1cc(Cl)[n+]([O-])c2c1CCCCCC2", "MIC90": "> 50"}
{"smiles": "COC(=O)c1cc(C)n(O)c(=O)c1", "MIC90": "> 100"}
{"smiles": "CCOc1cc(C(=O)O)c2c([n+]1[O-])CCC2", "MIC90": "> 100"}
{"smiles": "CCOc1cc(C(=O)O)c2c([n+]1[O-])CCCC2", "MIC90": "> 100"}
{"smiles": "Cc1cc(C(=O)O)cc(=O)n1O", "MIC90": "> 50"}
{"smiles": "O=C(O)c1cc(=O)n(O)c2c1CCC2", "MIC90": "> 100"}
{"smiles": "O=C(O)c1cc(=O)n(O)c2c1CCCC2", "MIC90": "> 100"}
{"smiles": "CCOc1cc(C(=O)O)cc(OCC)[n+]1[O-]", "MIC90": "> 100"}
{"smiles": "O=C(O)c1cc(O)nc2ccccc12", "MIC90": "> 50"}
{"smiles": "Cc1ccc2[nH]c(=O)cc(C(=O)O)c2c1", "MIC90": "> 50"}
{"smiles": "O=C(O)c1cc(=O)[nH]c2ccc(F)cc12", "MIC90": "> 50"}
{"smiles": "O=C(O)c1cc(=O)[nH]c2ccc([N+](=O)[O-])cc12", "MIC90": "> 50"}
{"smiles": "O=C(O)c1cc(=O)n(O)c2ccccc12", "MIC90": "> 100"}
{"smiles": "Cc1ccc2c(c1)c(C(=O)O)cc(=O)n2O", "MIC90": "> 100"}
{"smiles": "O=C(O)c1cc(=O)n(O)c2ccc(F)cc12", "MIC90": "> 100"}
{"smiles": "Cc1cc(C(=O)O)cc(Cl)[n+]1[O-]", "MIC90": "> 100"}
{"smiles": "O=C(O)c1cc(Cl)[n+]([O-])c2c1CCC2", "MIC90": "> 50"}
{"smiles": "O=C(O)c1cc(Cl)[n+]([O-])c2c1CCCC2", "MIC90": "> 100"}
{"smiles": "O=C(O)c1cc(Cl)[n+]([O-])c2c1CCCCCC2", "MIC90": "> 100"}
{"smiles": "O=C(O)c1cc(Cl)[n+]([O-])c2ccccc12", "MIC90": "> 100"}
{"smiles": "Cc1ccc2c(c1)c(C(=O)O)cc(Cl)[n+]2[O-]", "MIC90": "> 100"}
{"smiles": "O=C(O)c1cc(Cl)[n+]([O-])c2ccc(F)cc12", "MIC90": "> 100"}
{"smiles": "NNC(=O)c1cc(=O)[nH]c2c1CCCC2", "MIC90": "> 100"}
{"smiles": "NNC(=O)c1cc(=O)[nH]c2c1CCC2", "MIC90": "> 100"}
{"smiles": "NNC(=O)c1cc(=O)[nH]c2ccccc12", "MIC90": "> 100"}
{"smiles": "Cc1ccc2[nH]c(=O)cc(C(=O)NN)c2c1", "MIC90": "> 100"}
{"smiles": "NNC(=O)c1cc(=O)[nH]c2ccc(F)cc12", "MIC90": "> 100"}
{"smiles": "NNC(=O)c1cc(=O)[nH]c2ccc([N+](=O)[O-])cc12", "MIC90": "> 100"}
{"smiles": "CCCn1c(=O)[nH]c(=O)c2c(C(=O)O)cc(=O)[nH]c21", "MIC90": "> 100"}
{"smiles": "CCCn1c(=O)[nH]c(=O)c2c(C(=O)O)cc(Cl)nc21", "MIC90": 91.7}
{"smiles": "O=C(O)c1cc(O)nc(O)c1", "note": "[CITRAZINIC ACID]", "MIC90": "> 50"}
{"smiles": "NNC(=O)c1ccncc1", "note": "[ISONIAZID]", "MIC90": 0.33}
{"smiles": "COc1c(N2C[C@@H]3CCCN[C@@H]3C2)c(F)cc2c(=O)c(C(=O)O)cn(C3CC3)c12", "note": "[MOXIFLOXACIN]", "MIC90": 0.39}
{"smiles": "CO[C@H]1/C=C/O[C@@]2(C)Oc3c(C)c(O)c4c(O)c(c(/C=N/N5CCN(C)CC5)c(O)c4c3C2=O)NC(=O)/C(C)=C\\C=C\\[C@H](C)[C@H](O)[C@@H](C)[C@@H](O)[C@@H](C)[C@H](OC(C)=O)[C@@H]1C", "note": "[RIFAMPIN]", "MIC90": 0.05}
{"test_system": "Mycobacterium tuberculosis", "assay": "(§1) Antitubercular activity against non-replicating Mycobacterium tuberculosis assessed as minimum concentration required to inhibit 90% growth after 10 days under anaerobic condition by luciferase-based low-oxygen recovery assay", "format": "functional", "conditions": "not given", "outline": "(§2)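 Non-replicating M. tuberculosis, low-oxygen recovery assay with luciferase read-out, run on compounds selected from the MABA screen. MIC taken as the lowest concentration inhibiting recovery of luciferase signal by ≥90% relative to bacteria-only controls. Rifampicin, isoniazid and moxifloxacin served as references.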", "units": {"inhibition (INH)": "%"}}
{"smiles": "NNC(=O)c1ccncc1", "note": "[ISONIAZID]", "inhibition (INH)": 84}
{"test_system": "Mycobacterium tuberculosis", "assay": "as §1", "format": "functional", "conditions": "Mycobacterium tuberculosis, 240 h", "outline": "as §2", "units": {"MIC90": "µg/mL"}}
{"smiles": "CCOC(=O)c1cc(Cl)[n+]([O-])c2ccc(C)cc12", "MIC90": 3.65}
{"smiles": "CCOC(=O)c1cc(Cl)[n+]([O-])c2ccccc12", "MIC90": 7.3}
{"smiles": "CCOC(=O)c1cc(Cl)[n+]([O-])c2ccc(F)cc12", "MIC90": 13.1}
{"smiles": "NNC(=O)c1ccncc1", "note": "[ISONIAZID]", "MIC90": "> 128"}
{"smiles": "COc1c(N2C[C@@H]3CCCN[C@@H]3C2)c(F)cc2c(=O)c(C(=O)O)cn(C3CC3)c12", "note": "[MOXIFLOXACIN]", "MIC90": 15.9}
{"test_system": "not listed separately", "assay": "(§3) Cytotoxicity against african green monkey Vero cells after 72 hrs by MTS assay", "format": "cell-based, Chlorocebus sabaeus", "conditions": "chlorocebus sabaeus, Vero cells; read-out: INH", "units": {"cytotoxicity at 72 h": "%"}}
{"smiles": "CCOC(=O)c1cc(Cl)[n+]([O-])c2ccc(C)cc12", "cytotoxicity at 72 h": 96}
{"test_system": "Vero", "assay": "as §3", "format": "cell-based, Chlorocebus sabaeus", "conditions": "Chlorocebus sabaeus, Vero, 72 h", "units": {"IC50": "µg/mL"}}
{"smiles": "CCOC(=O)c1cc(Cl)[n+]([O-])c2ccc(C)cc12", "IC50": "< 8"}
